In ChEMBL document CHEMBL4130545, “Lupane-Type Triterpenes of Phoradendron vernicosum” (J Nat Prod, 2017):

Columns and labels:
Vero = assay: Antiproliferative activity in African green monkey Vero cells by sulforhodamine B assay; type: cell-based; settings: Chlorocebus sabaeus
In short: (§1)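 Cells grown in D-MEM with 10% (v/v) FBS, 100 U/mL penicillin G and 100 μg/mL streptomycin, at 37 °C under 5% CO2 and 95% humidity. Cytotoxic and antiproliferative effects were measured by the sulforhodamine B method of Skehan et al. CC50 (cytotoxic) or IC50 (antiproliferative) is the concentration giving 50% growth reduction. Docetaxel was the positive control. Triplicate tests.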

MCF7 [1] = assay: Antiproliferative activity in human MCF7 cells by sulforhodamine B assay; type: functional, cell-based; in short: as §1
HeLa [2] = assay: Cytotoxic activity in human HeLa cells by sulforhodamine B assay; type: functional
In short: (§2)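 Cell lines grown in D-MEM with 10% (v/v) FBS, 100 U/mL penicillin G and 100 μg/mL streptomycin at 37 °C, 5% CO2, 95% humidity. Cytotoxicity was measured by the Skehan method. CC50 was taken as the concentration that reduces cell growth by 50%. Docetaxel served as positive control, and each test was run in triplicate.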

[3] = Selectivity index, ratio of cytotoxic CC50 for HEK293 cells to cytotoxic CC50 for human HeLa cells; type: toxicity; settings: HEK293 cells versus HeLa cells, read-out: Selectivity Index
In short: (§3)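 Selectivity index for harmfulness to normal cells: the normal-cell (Vero or HEK293) CC50 or IC50 over the cancer-cell value from the same assay type. Each value is from sulforhodamine B growth-reduction tests done in triplicate in D-MEM/10% FBS at 37 °C, 5% CO2.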

[4] = Selectivity index, ratio of antiproliferative IC50 for HEK293 cells to antiproliferative IC50 for human KB cells; type: toxicity; settings: HEK293 cells versus KB cells, read-out: Ratio IC50; in short: as §3
[5] = Selectivity index, ratio of cytotoxic CC50 for HEK293 cells to cytotoxic CC50 for human SiHa cells; type: toxicity; settings: HEK293 cells versus SiHa cells, read-out: Selectivity Index; in short: as §3
[6] = Selectivity index, ratio of cytotoxic CC50 for African green monkey Vero cells to cytotoxic CC50 for human SiHa cells; type: toxicity; settings: Vero cells versus SiHa cells, read-out: Selectivity Index; in short: as §3
[7] = Cytotoxic activity in African green monkey Vero cells by sulforhodamine B assay; type: cell-based; settings: chlorocebus sabaeus; in short: as §1
HeLa [8] = assay: Antiproliferative activity in human HeLa cells by sulforhodamine B assay; type: functional, cell-based; in short: as §1
KB [9] = assay: Cytotoxic activity in human KB cells by sulforhodamine B assay; type: functional; in short: as §2
SiHa [10] = assay: Antiproliferative activity in human SiHa cells by sulforhodamine B assay; type: functional, cell-based; in short: as §1
MDA-MB-231 [11] = assay: Antiproliferative activity in human MDA-MB-231 cells by sulforhodamine B assay; type: functional, cell-based; in short: as §1
KB [12] = assay: Antiproliferative activity in human KB cells by sulforhodamine B assay; type: functional, cell-based; in short: as §1
[13] = Selectivity index, ratio of antiproliferative IC50 for African green monkey Vero cells to antiproliferative IC50 for human HeLa cells; type: toxicity; settings: Vero cells versus HeLa cells, read-out: Ratio IC50; in short: as §3
[14] = Selectivity index, ratio of antiproliferative IC50 for HEK293 cells to antiproliferative IC50 for human SiHa cells; type: toxicity; settings: HEK293 cells versus SiHa cells, read-out: Ratio IC50; in short: as §3
[15] = Selectivity index, ratio of antiproliferative IC50 for African green monkey Vero cells to antiproliferative IC50 for human MCF7 cells; type: toxicity; settings: Vero cells versus MCF7 cells, read-out: Ratio IC50; in short: as §3
DU-145 [16] = assay: Cytotoxic activity in human DU145 cells by sulforhodamine B assay; type: functional; in short: as §2
[17] = Selectivity index, ratio of cytotoxic CC50 for HEK293 cells to cytotoxic CC50 for human MDA-MB-231 cells; type: toxicity; settings: HEK293 cells versus MDA-MB-231 cells, read-out: Selectivity Index; in short: as §3
[18] = Selectivity index, ratio of cytotoxic CC50 for African green monkey Vero cells to cytotoxic CC50 for human MCF7 cells; type: toxicity; settings: Vero cells versus MCF7 cells, read-out: Selectivity Index; in short: as §3
HEp-2 [19] = assay: Cytotoxic activity in human Hep2 cells by sulforhodamine B assay; type: functional; in short: as §2
[20] = Selectivity index, ratio of antiproliferative IC50 for African green monkey Vero cells to antiproliferative IC50 for human SiHa cells; type: toxicity; settings: Vero cells versus SiHa cells, read-out: Ratio IC50; in short: as §3
[21] = Selectivity index, ratio of cytotoxic CC50 for African green monkey Vero cells to cytotoxic CC50 for human MDA-MB-231 cells; type: toxicity; settings: Vero cells versus MDA-MB-231 cells, read-out: Selectivity Index; in short: as §3
HEK293 = assay: Antiproliferative activity in HEK293 cells by sulforhodamine B assay; type: cell-based; settings: Homo sapiens; in short: as §1
MCF7 [22] = assay: Cytotoxic activity in human MCF7 cells by sulforhodamine B assay; type: functional; in short: as §2
SiHa [23] = assay: Cytotoxic activity in human SiHa cells by sulforhodamine B assay; type: functional; in short: as §2
[24] = Selectivity index, ratio of cytotoxic CC50 for HEK293 cells to cytotoxic CC50 for human KB cells; type: toxicity; settings: HEK293 cells versus KB cells, read-out: Selectivity Index; in short: as §3
[25] = Selectivity index, ratio of antiproliferative IC50 for HEK293 cells to antiproliferative IC50 for human HeLa cells; type: toxicity; settings: HEK293 cells versus HeLa cells, read-out: Ratio IC50; in short: as §3
[26] = Cytotoxic activity in HEK293 cells by sulforhodamine B assay; type: cell-based; settings: human; in short: as §1
[27] = Selectivity index, ratio of cytotoxic CC50 for African green monkey Vero cells to cytotoxic CC50 for human HeLa cells; type: toxicity; settings: Vero cells versus HeLa cells, read-out: Selectivity Index; in short: as §3
MDA-MB-231 [28] = assay: Cytotoxic activity in human MDA-MB-231 cells by sulforhodamine B assay; type: functional; in short: as §2
[29] = Selectivity index, ratio of cytotoxic CC50 for HEK293 cells to cytotoxic CC50 for human MCF7 cells; type: toxicity; settings: HEK293 cells versus MCF7 cells, read-out: Selectivity Index; in short: as §3
[30] = Selectivity index, ratio of antiproliferative IC50 for HEK293 cells to antiproliferative IC50 for human MCF7 cells; type: toxicity; settings: HEK293 cells versus MCF7 cells, read-out: Ratio IC50; in short: as §3
[31] = Selectivity index, ratio of cytotoxic CC50 for African green monkey Vero cells to cytotoxic CC50 for human Hep2 cells; type: toxicity; settings: Vero cells versus Hep2 cells, read-out: Selectivity Index
[32] = Selectivity index, ratio of cytotoxic CC50 for HEK293 cells to cytotoxic CC50 for human Hep2 cells; type: toxicity; settings: HEK293 cells versus Hep2 cells, read-out: Selectivity Index; in short: as §3
[33] = Selectivity index, ratio of antiproliferative IC50 for African green monkey Vero cells to antiproliferative IC50 for human KB cells; type: toxicity; settings: Vero cells versus KB cells, read-out: Ratio IC50; in short: as §3
[34] = Selectivity index, ratio of cytotoxic CC50 for African green monkey Vero cells to cytotoxic CC50 for human KB cells; type: toxicity; settings: Vero cells versus KB cells, read-out: Selectivity Index; in short: as §3
DU-145 [35] = assay: Antiproliferative activity in human DU145 cells by sulforhodamine B assay; type: functional, cell-based; in short: as §1
HEp-2 [36] = assay: Antiproliferative activity in human Hep2 cells by sulforhodamine B assay; type: functional, cell-based; in short: as §1
[37] = Selectivity index, ratio of antiproliferative IC50 for African green monkey Vero cells to antiproliferative IC50 for human DU145 cells; type: toxicity; settings: Vero cells versus DU145 cells, read-out: Ratio IC50
[38] = Selectivity index, ratio of antiproliferative IC50 for HEK293 cells to antiproliferative IC50 for human MDA-MB-231 cells; type: toxicity; settings: HEK293 cells versus MDA-MB-231 cells, read-out: Ratio IC50
[39] = Selectivity index, ratio of cytotoxic CC50 for African green monkey Vero cells to cytotoxic CC50 for human DU145 cells; type: toxicity; settings: Vero cells versus DU145 cells, read-out: Selectivity Index; in short: as §3
[40] = Selectivity index, ratio of antiproliferative IC50 for HEK293 cells to antiproliferative IC50 for human DU145 cells; type: toxicity; settings: HEK293 cells versus DU145 cells, read-out: Ratio IC50
[41] = Selectivity index, ratio of cytotoxic CC50 for HEK293 cells to cytotoxic CC50 for human DU145 cells; type: toxicity; settings: HEK293 cells versus DU145 cells, read-out: Selectivity Index
[42] = Selectivity index, ratio of antiproliferative IC50 for African green monkey Vero cells to antiproliferative IC50 for human MDA-MB-231 cells; type: toxicity; settings: Vero cells versus MDA-MB-231 cells, read-out: Ratio IC50
[43] = Selectivity index, ratio of antiproliferative IC50 for HEK293 cells to antiproliferative IC50 for human Hep2 cells; type: toxicity; settings: HEK293 cells versus Hep2 cells, read-out: Ratio IC50
[44] = Selectivity index, ratio of antiproliferative IC50 for African green monkey Vero cells to antiproliferative IC50 for human Hep2 cells; type: toxicity; settings: Vero cells versus Hep2 cells, read-out: Ratio IC50; in short: as §3

C=C(C)[C@@H]1CC[C@]2(C(=O)O)CC[C@]3(C)[C@H](CC[C@@H]4[C@@]5(C)CC[C@H](O)C(C)(C)[C@@H]5CC[C@]43C)[C@@H]12 [BETULINIC ACID]
IC50 (Vero): 72100 nM | IC50 (MCF7 [1]): 56300 nM | CC50 (HeLa [2]): 32600 nM | selectivity ratio [3]: 2.5 | selectivity ratio [4]: 12 | selectivity ratio [5]: 2.8 | selectivity ratio [6]: 13 | CC50 [7]: 38100 nM | IC50 (HeLa [8]): 47600 nM | CC50 (KB [9]): 15600 nM | IC50 (SiHa [10]): 70100 nM | IC50 (MDA-MB-231 [11]): > 500000 nM | IC50 (KB [12]): 28100 nM | selectivity ratio [13]: 1.5 | selectivity ratio [14]: 4.8 | selectivity ratio [15]: 1.3 | CC50 (DU-145 [16]): > 500000 nM | selectivity ratio [17]: 0.8 | selectivity ratio [18]: 0.7 | CC50 (HEp-2 [19]): 48200 nM | selectivity ratio [20]: 1 | selectivity ratio [21]: 0.4 | IC50 (HEK293): 336000 nM | CC50 (MCF7 [22]): 49600 nM | CC50 (SiHa [23]): 28900 nM | selectivity ratio [24]: 5.1 | selectivity ratio [25]: 7 | CC50 [26]: 80000 nM | selectivity ratio [27]: 1.6 | CC50 (MDA-MB-231 [28]): 94300 nM | selectivity ratio [29]: 1.6 | selectivity ratio [30]: 6 | selectivity ratio [31]: 1.3 | selectivity ratio [32]: 1.6 | selectivity ratio [33]: 2.6 | selectivity ratio [34]: 2.4 | IC50 (DU-145 [35]): > 500000 nM | IC50 (HEp-2 [36]): > 500000 nM

CC(=O)O[C@@]12CO[C@@H]1C[C@H](O)[C@@]1(C)C(=O)[C@H](O)C3=C(C)[C@@H](OC(=O)[C@H](O)[C@@H](NC(=O)OC(C)(C)C)c4ccccc4)C[C@@](O)([C@@H](OC(=O)c4ccccc4)[C@H]21)C3(C)C [DOCETAXEL ANHYDROUS]
IC50 (Vero): 130 nM | IC50 (MCF7 [1]): 10 nM | CC50 (HeLa [2]): 90 nM | selectivity ratio [3]: 17.7 | selectivity ratio [4]: 2.2 | selectivity ratio [5]: 7.3 | selectivity ratio [6]: 5.9 | CC50 [7]: 1300 nM | selectivity ratio [37]: 13 | IC50 (HeLa [8]): 70 nM | CC50 (KB [9]): 180 nM | selectivity ratio [38]: 1.6 | IC50 (SiHa [10]): 90 nM | IC50 (MDA-MB-231 [11]): 70 nM | IC50 (KB [12]): 50 nM | selectivity ratio [13]: 1.9 | selectivity ratio [14]: 1.2 | selectivity ratio [15]: 13 | CC50 (DU-145 [16]): 810 nM | selectivity ratio [17]: 8.4 | selectivity ratio [18]: 130 | CC50 (HEp-2 [19]): 60 nM | selectivity ratio [20]: 1.4 | selectivity ratio [21]: 6.8 | selectivity ratio [39]: 1.6 | selectivity ratio [40]: 11 | IC50 (HEK293): 110 nM | CC50 (MCF7 [22]): 10 nM | CC50 (SiHa [23]): 220 nM | selectivity ratio [24]: 8.8 | selectivity ratio [25]: 1.6 | CC50 [26]: 1600 nM | selectivity ratio [41]: 2 | selectivity ratio [27]: 14.4 | CC50 (MDA-MB-231 [28]): 190 nM | selectivity ratio [29]: 160 | selectivity ratio [30]: 11 | selectivity ratio [42]: 1.9 | selectivity ratio [31]: 21.6 | selectivity ratio [32]: 26.6 | selectivity ratio [43]: 1.8 | selectivity ratio [33]: 2.6 | selectivity ratio [34]: 7.2 | selectivity ratio [44]: 2.2 | IC50 (DU-145 [35]): 10 nM | IC50 (HEp-2 [36]): 60 nM
